We go through 21 molecules from ChEMBL document CHEMBL1150222, “Benzophenones and xanthones with isoprenoid groups from Cudrania cochinchinensis” (J Nat Prod, 2001).

As a reminder, the CC50 is the concentration that lowers cell viability or growth by half. The low end stands for harm at low concentration, the high end for better tolerance by the cells.

The test system of data set [1] is HSC-2. Put plainly: Cytotoxicity against human HSC2 cells. In kind it is functional. A digest of the protocol:
(§1)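 Human oral squamous carcinoma HSC-2 cells and normal human gingival fibroblasts (HGF) were incubated 24 h with compound added in EtOH (final EtOH in medium below 1%). Viable cells were read as A540 against untreated controls. CC50 is reported in mM as the mean of duplicate determinations.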

Data set [2] in a line: Cytotoxicity against HGF cells. The conditions noted are these: human. The format is cell-based. A digest of the protocol: as §1
For data set [3], the system named is HSC-2. Description: Selectivity ratio CC50 for HGF to CC50 for human HSC-2 cells.

Regarding `C=CC(C)(C)c1c(O)cc2oc3c(O)c(O)cc(CC=C(C)C)c3c(=O)c2c1O` [ALVAXANTHONE], the CC50 came out at 22 µM with HSC-2 [1] and 25 µM in data set [2]. Further, in the data set with HSC-2 [3], the Ratio is listed as 1.1.

`CC(C)=CCc1c(O)cc2occ(-c3ccc(O)cc3)c(=O)c2c1O` [WIGHTEONE]: the CC50 in the data set with HSC-2 [1] was 120 µM; in data set [2], 250 µM. Besides, the Ratio in the data set on HSC-2 [3] stood at 2.1.

Regarding `O=C1C[C@@H](c2ccc(O)cc2)Oc2cc(O)cc(O)c21` [NARINGENIN], the CC50 with HSC-2 [1] was 550 µM; in data set [2], above 740 µM. Also, the Ratio in the data set with HSC-2 [3] was above 1.3.

In the case of `C=CC(C)(C)c1c(O)cc2oc3c(O)c(O)c(CC=C(C)C)cc3c(=O)c2c1O` [ISOALVAXANTHONE], the CC50 in the data set with HSC-2 [1] came out at 35 µM; in data set [2], 58 µM. Besides, the Ratio in the data set with HSC-2 [3] is 1.6.

Turning to `CC(C)=CCc1c(O)cccc1C(=O)c1cc2c(cc1O)OC(C)(C)C=C2` [CUDRAPHENONE A], the CC50 with HSC-2 [1] amounted to 170 µM; in data set [2], 430 µM. The Ratio in the data set on HSC-2 [3] came to 2.5.

As to `C=CC(C)(C)c1c(O)cc2oc3c(O)c4c(cc3c(=O)c2c1O)C=CC(C)(C)O4` [GERONTOXANTHONE B], the half-maximal cytotoxic concentration (CC50) was 390 µM in the data set on HSC-2 [1] and above 510 µM in data set [2]. The Ratio in the data set on HSC-2 [3] was above 1.3.

`CC1(C)C=Cc2c(cc3oc4c(O)cccc4c(=O)c3c2O)O1`: the CC50 with HSC-2 [1] was 480 µM; in data set [2], above 650 µM. Moreover, the Ratio in the data set on HSC-2 [3] is listed as above 1.4.

Turning to `CC(C)=CCc1c(O)cc2oc3ccc(O)cc3c(=O)c2c1O`, the CC50 (with HSC-2 [1]; in data set [2]) was above 640 µM throughout.

On to `CC(C)=CCc1c(O)cc(O)c2c(=O)c3c(CC=C(C)C)c(O)ccc3oc12` [GERONTOXANTHONE H], for which the figures for the CC50 (in the data set with HSC-2 [1]; in data set [2]) were 120 µM and 200 µM, respectively. In the data set on HSC-2 [3], the Ratio is given as 1.7.

For the molecule `C=CC(C)(C)c1c2c(c(O)c3c(=O)c4ccc(O)c(O)c4oc13)C=CC(C)(C)O2` [MACLURAXANTHONE], the 50% cytotoxic concentration (CC50) (with HSC-2 [1]; in data set [2]) was above 510 µM throughout.

On to `CC(C)=CCc1c(O)cccc1C(=O)c1c(O)cc(O)c(CC=C(C)C)c1O` [CUDRAPHENONE D], for which the CC50 came out at 52 µM in the data set with HSC-2 [1] and 190 µM in data set [2]. Besides, the Ratio in the data set on HSC-2 [3] was determined as 3.7.

On to `CC(C)=CCc1c(O)cccc1C(=O)c1c(O)cc(O)c2c1OC(C)(C)C=C2` [CUDRAPHENONE C], for which the CC50 in the data set with HSC-2 [1] was determined as 92 µM; in data set [2], 190 µM. The Ratio with HSC-2 [3] is 2.1.

Consider `COc1c2ccoc2cc2oc(=O)ccc12` [BERGAPTEN], for which the figures for the CC50 (in the data set on HSC-2 [1]; in data set [2]) were 720 µM and above 930 µM, respectively. Moreover, the Ratio with HSC-2 [3] is above 1.3.

Turning to `CC(C)=CCc1cc(C(=O)c2cccc(O)c2CC=C(C)C)c(O)cc1O` [CUDRAPHENONE B], the 50% cytotoxic concentration (CC50) in the data set on HSC-2 [1] was found to be 36 µM; in data set [2], 90 µM. In the data set on HSC-2 [3], the Ratio was determined as 2.5.

Take `CC1Oc2cc3oc4c(O)c5c(cc4c(=O)c3c(O)c2C1(C)C)C=CC(C)(C)O5` (centres undefined) [GERONTOXANTHONE A]: the CC50 (in the data set on HSC-2 [1]; in data set [2]) was above 510 µM each time.

On to `C=CC(C)(C)c1c(O)c(CC=C(C)C)c(O)c2c(=O)c3ccc(O)c(O)c3oc12` [GERONTOXANTHONE I], for which the CC50 in the data set on HSC-2 [1] is 430 µM; in data set [2] it was above 510 µM. For the same molecule, in the data set on HSC-2 [3], the Ratio was above 1.1.

For `CC1(C)C=Cc2c(cc3occ(-c4ccc(O)cc4)c(=O)c3c2O)O1` [ALPINUMISOFLAVONE], the 50% cytotoxic concentration (CC50) with HSC-2 [1] was 400 µM; in data set [2] it was above 600 µM. Besides, the Ratio with HSC-2 [3] is above 1.5.

In the case of `CC(C)=CCc1c(O)cc(O)c2c1OC(c1ccc(O)cc1)CC2=O` (centres undefined) [SOPHORAFLAVANONE B], the values for the half-maximal cytotoxic concentration (CC50) (with HSC-2 [1]; in data set [2]) were 130 µM and 190 µM, respectively. For the same molecule, in the data set with HSC-2 [3], the Ratio was determined as 1.5.

With `COc1cc(-c2coc3cc(O)cc(O)c3c2=O)ccc1O` [3'-O-METHYLOROBOL], the values for the CC50 (in the data set with HSC-2 [1]; in data set [2]) were 160 µM and above 670 µM, respectively. Moreover, in the data set on HSC-2 [3], the Ratio was above 4.2.

With `CC(C)=CCc1cc2c(=O)c3c(O)c4c(cc3oc2c(O)c1O)OC(C)C4(C)C` (centres undefined) [GERONTOXANTHONE G], the CC50 (in the data set on HSC-2 [1]; in data set [2]) was above 510 µM in each case.

Turning to `COc1cc(O)c(C(=O)c2cccc(O)c2CC=C(C)C)c(O)c1` [CUDRANONE], the CC50 is 400 µM with HSC-2 [1] and above 610 µM in data set [2]. In the data set on HSC-2 [3], the Ratio was above 1.5.
